Assay results as given in ChEMBL document CHEMBL4184153, “Optimization of a series of heterocycles as survival motor neuron gene transcription enhancers” (Bioorg Med Chem Lett, 2017).
In brackets after ≈: the same amount, converted by molar mass. Activity calls are given as the source filed them. The calls are words filed in the database; no cut-off is given here.

Key:
HEK293 [1] = test: Activation of SMN2 gene (unknown origin) transcription in HEK293 cells expressing SMN2-luc assessed as increase in SMN2 mRNA level at 0.1 to 50 uM after 24 hrs by luciferase reporter gene assay relative to control; type: cell-based
Summary of the method: (§1)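 Luciferase reporter read-out of SMN2 expression; compounds tested at various concentrations (0.1 – 50 μM) against 0.1% DMSO controls. Dose-response curves fitted to give EC50 and percent maximum increase in SMN2 expression; values mean ± S.E.M.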

[2] = Activation of SMN2 gene (unknown origin) transcription in HEK293 cells expressing SMN2-luc assessed as increase in SMN2 mRNA level after 24 hrs by luciferase reporter gene assay; type: cell-based; settings: HEK293, 24 h; summary of the method: as §1
[3] = Aqueous solubility of the compound at pH 7.4; type: physicochemical; settings: aqueous medium
[4] = Half life in mouse microsomes; type: ADME, Microsome
[5] = molecular target: Survival motor neuron protein (Homo sapiens, UniProt Q16637); test: Stabilization of human SMN protein expressed in HEK293 cells expressing SMN2 promoter after 24 hrs by luciferase reporter gene assay; type: cell-based
Chain of Survival motor neuron protein (Q16637 whole entry): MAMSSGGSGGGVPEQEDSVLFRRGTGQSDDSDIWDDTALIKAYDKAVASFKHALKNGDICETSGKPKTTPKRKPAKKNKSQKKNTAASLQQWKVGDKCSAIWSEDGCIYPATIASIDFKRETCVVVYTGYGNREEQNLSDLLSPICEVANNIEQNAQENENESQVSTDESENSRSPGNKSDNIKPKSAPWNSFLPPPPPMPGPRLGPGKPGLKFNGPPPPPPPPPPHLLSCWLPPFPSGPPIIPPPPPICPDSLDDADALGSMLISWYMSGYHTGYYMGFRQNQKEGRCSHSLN

Homo sapiens [6] = species: Homo sapiens; test: Increase in SMN2 mRNA expression in SMA derived human fibroblasts assessed as increase in SMN protein aggregates (Gems)
HEK293 [7] = test: Activation of SMN2 gene (unknown origin) transcription in HEK293 cells expressing SMN2-luc assessed as increase in SMN2 mRNA level after 24 hrs by qRT-PCR analysis; type: cell-based
Homo sapiens [8] = species: Homo sapiens; test: Increase in SMN2 mRNA expression in SMA derived human fibroblasts assessed as increase in SMN protein level
HEK293 [9] = test: Activation of SMN1 gene (unknown origin) transcription in HEK293 cells assessed as increase in SMN1 exon 7 transcript level after 24 hrs by qRT-PCR analysis; type: cell-based
Mus musculus = test: Increase in life span of SMNdelta7 SMA mouse model assessed as median survival days at 20 mg/kg, ip, administered once daily beginning at PND2 (reference value: 6 days)

Row | Compound | Activity (HEK293 [1]) | EC50 [2] | Emax (HEK293 [1]) | further results
1 | COc1cc2c(c(OC)c1OC)C(c1cc([N+](=O)[O-])ccc1F)CC(=O)N2 (stereo not given) | inactive |  |  | 
2 | CCCN1C(=O)Nc2cc(OC)c(OC)c(OC)c2C1c1cccc(Cl)c1 (stereo not given) |  | 5.2 µM | 100% | 
3 | COc1cc2c(c(OC)c1OC)C(c1ccccc1F)CC(=O)N2 (stereo not given) | inactive |  |  | 
4 | COc1cc2c(c(OC)c1OC)C(c1cc(Br)ccc1F)CC(=O)N2 (stereo not given) |  | 8.3 µM | 186% | solubility [3]: < 1 µM
5 | COc1cc2c(c(OC)c1OC)C(c1cc(Br)ccc1F)C(C)C(=O)N2 (mixture of isomers) | inactive |  |  | 
6 | COc1cc2c(c(OC)c1OC)C(c1ccccc1Cl)NC(=O)N2 (stereo not given) | inactive |  |  | 
7 | COc1cc2c(c(OC)c1OC)C(c1cc(Cl)ccc1F)OCC(=O)N2C (stereo not given) | inactive |  |  | 
8 | COc1cc(Cl)ccc1C1NC(=O)Nc2cc(OC)c(OC)c(OC)c21 (stereo not given) |  | 7.8 µM | 200% | 
9 | COc1cc2c(c(OC)c1OC)C(c1cc(Cl)ccc1F)OC(C)C(=O)N2 (mixture of isomers) |  | 2.6 µM | 125% | 
10 | COc1cc2[nH]c(=O)nc(-c3cc(Cl)ccc3F)c2c(OC)c1OC | inactive |  |  | 
11 | COc1cc2c(c(OC)c1OC)C(c1cc(Cl)ccc1F)CC(=O)N2 (stereo not given) |  | 12 µM | 150% | 
12 | COc1cc2c(c(OC)c1OC)C(c1ccccc1F)N(C)C(=O)N2 (stereo not given) |  | 6 to 10 µM | 100 to 180% | 
13 | COc1cc2c(c(OC)c1OC)C(c1ccc(F)c(F)c1)CC(=O)N2 (stereo not given) | inactive |  |  | 
14 | COc1cc2c(c(OC)c1OC)C(c1cc(C#N)ccc1F)CC(=O)N2 (stereo not given) | inactive |  |  | 
15 | COc1cc2c(c(OC)c1OC)C(c1ccc(Cl)cc1F)NC(=O)N2 (stereo not given) |  | 6.3 µM | 150% | 
16 | COc1cc2c(c(OC)c1OC)C(c1cc(Cl)ccc1F)OCC(=O)N2 (stereo not given) |  | 5.9 µM | 150% | half-life [4]: 3 min; solubility [3]: 58 µM (≈ 22.1 µg/mL)
17 | COc1cc2c(c(OC)c1OC)C(c1cc(-c3ccccc3)ccc1F)NC(=O)N2 (stereo not given) | inactive |  |  | 
18 | COc1cc2c(c(OC)c1)C(c1cc(Br)ccc1F)CC(=O)N2 (stereo not given) | inactive |  |  | 
19 | COc1cc2c(c(OC)c1OC)C(c1ccc(Cl)c(Cl)c1)CC(=O)N2 (stereo not given) | inactive |  |  | 
20 | COc1cc2c(c(OC)c1OC)C(c1ccc(F)cc1)NC(=O)N2 (stereo not given) |  | 14 µM | 150% | 
21 | COc1cccc(C2NC(=O)Nc3cc(OC)c(OC)c(OC)c32)c1 (stereo not given) |  | 18 µM | 100% | 

Row | Compound | Activity (HEK293 [1]) | EC50 [2] | Emax (HEK293 [1]) | further results
22 | COc1cc2c(c(OC)c1OC)C(c1cccc(F)c1)NC(=O)N2 (stereo not given) |  | 25 µM | 150% | 
23 | COc1ccc(C2NC(=O)Nc3cc(OC)c(OC)c(OC)c32)cc1 (stereo not given) | inactive |  |  | 
24 | COc1cc2c(c(OC)c1OC)C(c1cc(F)ccc1F)CC(=O)N2 (stereo not given) | inactive |  |  | 
25 | COc1cc2c(c(OC)c1OC)C(c1cc(C)ccc1F)NC(=O)N2 (stereo not given) |  | 4.3 µM | 125% | 
26 | CC(C)c1cc(C(=O)Nc2ccc(F)c(Cl)c2)no1 |  |  | 242% | EC50 [5]: 1.8 µM
27 | COc1cc2c(c(OC)c1OC)C(c1cc(Cl)ccc1F)OC(=O)N2 (stereo not given) |  |  | 125% | 
28 | COc1cc2c(c(OC)c1OC)C(c1cc(Cl)ccc1F)NC(=O)N2 (racemic) |  | 4.1 µM | 263% | half-life [4]: 20 min; solubility [3]: 91 µM (≈ 33.4 µg/mL); fold change (FC) (Homo sapiens [6]): 2; Activity (HEK293 [7]): Active; fold change (FC) (Homo sapiens [8]): 2; Activity (HEK293 [9]): Active; median survival (Mus musculus): 15 days
29 | COc1cc2c(c(OC)c1OC)C(c1cc(Cl)ccc1F)=NCC(=O)N2 |  | 8.4 µM | 125% | 
30 | COc1cc2c(c(OC)c1OC)C(c1cccc(Cl)c1Cl)CC(=O)N2 (stereo not given) | inactive |  |  | 
31 | COc1cc2c(c(OC)c1OC)C(c1cc(C#N)ccc1F)NC(=O)N2 (stereo not given) | inactive |  |  | 
32 | COc1cc2c(c(OC)c1OC)C(C)(c1cc(Cl)ccc1F)OCC(=O)N2 (stereo not given) | inactive |  |  | 
33 | COc1cc2c(c(OC)c1OC)C(c1cc(Br)ccc1F)CC(=O)N2C (stereo not given) | inactive |  |  | 
34 | COc1cc2c(c(OC)c1OC)C(c1cccc(Br)c1)CC(=O)N2 (stereo not given) | inactive |  |  | 
35 | COc1cc2c(c(OC)c1OC)C(c1cc(F)ccc1F)NC(=O)N2 (stereo not given) |  | 17 µM | 100% | 
36 | COc1cc2c(c(OC)c1OC)C(c1ccc(Cl)cc1Cl)CC(=O)N2 (stereo not given) | inactive |  |  | 
37 | COc1ccc(Cl)cc1C1NC(=O)Nc2cc(OC)c(OC)c(OC)c21 (stereo not given) |  | 3.6 µM | 225% | 
38 | COc1ccc(F)c(C2NC(=O)Nc3cc(OC)c(OC)c(OC)c32)c1 (stereo not given) | inactive |  |  | 
39 | COc1cc2c(c(OC)c1OC)C(c1ccc(Cl)cc1)NC(=O)N2 (stereo not given) |  | 6.6 µM | 150% | 
40 | COc1cc2c(c(OC)c1OC)C(c1cc(C(N)=O)ccc1F)CC(=O)N2 (stereo not given) | inactive |  |  | 
41 | COc1ccc2c(c1OC)C(c1cc(Br)ccc1F)CC(=O)N2 (stereo not given) | inactive |  |  | 
42 | COc1ccccc1C1NC(=O)Nc2cc(OC)c(OC)c(OC)c21 (stereo not given) | inactive |  |  | 
